Wee1 stabilizer: inhibitors of human Wee1 degradation; AID 1321; reporter increase, % at 5 µM; HeLa Luc-Wee1K328M stability, luciferase luminescence; 100% = proteasome inhibitor MG132 effect; hit rate 1.2% among 220,000; P30291;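 active = activation above the mean of all tested compounds plus 3 SD, set per screening run, cut at about 8.8% in these data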;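 also: cells exposed to compound for 20 h before luminescence read; 0% = DMSO alone and 100% = MG132 at 30 µM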
NPY Y1 blocker: blocks the human neuropeptide Y Y1 receptor; P25929; HEK293-CNG Y1 cells, membrane potential fluorescence; NPY at EC95, then isoproterenol; inhibition, % at 3.6 µM; hit rate 1% among 200,000;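 active = inhibition above the campaign mean inhibition of all tested compounds plus 3 SD, cut at about 20% in these data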;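 also: 0% = DMSO wells given NPY plus isoproterenol and 100% = isoproterenol alone without NPY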
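Test system: HEK293 cells co-expressing NPY Y1 receptor and cyclic-nucleotide gated channel; Also added: NPY (25 nM), isoproterenol (1 µM), Ro 20-1724 (25 µM); Compound dosing: one concentration, 3.6 µM, in 0.4% DMSO; Timing: dye 3 h, compound 60 min room temperature, stimulation 45 min; Technique: Membrane-potential fluorescent dye readout.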
NPY-Y2 antag: antagonists of human neuropeptide Y receptor Y2; P49146; NPY-Y2 expressing cells, antagonist mode; AID 793; hit rate 0.99% among 140,000; inhibition, % at 2.7 µM; in the data active = inhibition above about 17%;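 also: 0% = vehicle with agonist challenge and 100% = reference antagonist with challenge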
Target sequence (P49146 whole entry, looked up): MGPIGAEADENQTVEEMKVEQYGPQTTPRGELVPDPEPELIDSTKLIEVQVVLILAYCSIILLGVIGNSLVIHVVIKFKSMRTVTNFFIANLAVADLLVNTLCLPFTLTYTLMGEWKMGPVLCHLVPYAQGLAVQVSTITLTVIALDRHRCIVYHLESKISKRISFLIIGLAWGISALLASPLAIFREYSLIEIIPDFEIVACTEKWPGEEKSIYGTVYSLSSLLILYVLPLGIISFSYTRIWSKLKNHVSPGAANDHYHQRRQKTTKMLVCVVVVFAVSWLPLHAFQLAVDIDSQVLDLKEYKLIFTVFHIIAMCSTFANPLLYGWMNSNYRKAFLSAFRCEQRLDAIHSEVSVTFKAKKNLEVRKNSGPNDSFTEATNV
NPY2 pot ag: potentiates or activates human NPY-Y2 receptor. cells expressing NPY-Y2, potentiator/agonist read-out. AID 1359. P49146. hit rate 0.45% among 220,000. activation, % at 3.6 µM; in the data active = activation above about 27%;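 also: cells stimulated with NPY near EC25 plus isoproterenol at EC100; 0% = vehicle plus submaximal agonist and 100% = vehicle plus saturating agonist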
NPY1 pot ag: human NPY-Y1 potentiation or agonism, primary screen | activation, % at 3.6 µM | AID 1304 | NPY-Y1 expressing cells, potentiator/agonist activation | hit rate 0.37% among 220,000 | P25929; in the data active = activation above about 33%, passing the limit was not always enough;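 also: cells stimulated with NPY at EC10 then isoproterenol at EC100; 0% = low agonist plus stimulus and 100% = saturating agonist plus stimulus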
Hsp70 act: transcriptional activators of Hsp70; HeLa Hsp70 promoter luciferase reporter, luminescence; scaled: vehicle 0, proteasome-inhibitor control 100%; activation, % at 10 µM; hit rate 0.04% among 200,000; AID 1203;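 active = activation above the mean across all tested compounds plus 3 SD, cutoff set per campaign, cut at about 5.5% in these data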;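 also: 100% = MG132 at 30 µM as the positive control and 0% = DMSO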
Wee1 degr conf: confirmation of human Wee1 degradation inhibitors | shares compounds with Wee1 stabilizer | hit rate 4% among 1,100 | HeLa Luc-Wee1K328M degradation, luminescence; vehicle 0%, proteasome-blocked wells 100% | activation, % at 5 µM; in the data active = activation above about 8.9%
An asterisk follows results filed as active; / = not tested or not shown. Rows were chosen to be rich in hits. Some 3% of all compounds tested hit in one or more screens of this group.

SMILES | Wee1 stabilizer | NPY Y1 blocker | NPY-Y2 antag | NPY2 pot ag | NPY1 pot ag | Hsp70 act | Wee1 degr conf
CC(C)c1nn2c(N)c(/C=C3\C=Nc4ccccc43)c(=O)nc2s1 | 2 | / | / | 11 | 9 | / | /
CCN1CCc2nc(NC(=O)C(c3ccccc3)c3ccccc3)sc2C1 | 11* | 1 | 3 | -17 | 19 | 0 | 0
Cc1[nH][nH]c(=O)c1C(c1ccc(-c2ccc(Cl)cc2Cl)o1)c1c(C)[nH][nH]c1=O | 0 | -2 | -1 | 17 | 9 | 1 | /
CCCc1cc(-c2[nH]ncc2-c2ccc3c(c2)OCCCO3)c(O)cc1OC | 0 | 1 | 2 | -9 | 23 | 0 | /
Cc1cc(O)c(-c2cc(C(=O)Nc3cccnc3)[nH]n2)cc1C | 18* | / | / | 7 | 15 | / | 4
C(=N\Nc1ccc2ccccc2n1)/c1ccc2c(c1)OCCO2 | -4 | 8 | / | -8 | -18 | 0 | /
Cc1cccc(-c2noc(CN(C(=O)c3ccc4c(c3)OCO4)C(C)C)n2)c1 | -1 | 16 | 10 | -19 | -22 | 0 | /
CCOC(=O)C(C)/C(C)=N/NC(N)=S (stereo not given) | -1 | 4 | 1 | 5 | -8 | -1 | /
CCCCC(=O)NCCc1cc2c(C)ccc(C)c2[nH]c1=O | -2 | 3 | 7 | -1 | 8 | 0 | /
OC(COCC(F)(F)C(F)(F)C(F)(F)C(F)F)Cn1c2ccccc2c2ccccc21 (stereo not given) | 11* | -3 | -7 | 5 | -4 | 0 | 0
CC1=CC(C)(C)n2c(O)c(N=N)c3c(C)c(C)cc1c32 | -1 | / | / | -60 | -57 | / | /
Cc1ccc(S(=O)(=O)Nc2ccc(S(=O)(=O)NC(C)(C)C)cc2)cc1 | -1 | 3 | 2 | -2 | 7 | 0 | /
CCOc1ccc(-c2cc(C(=O)N3CCN(c4ccccn4)CC3)c3ccccc3n2)cc1 | 2 | -2 | 1 | -3 | -16 | 0 | /
O=C(Nc1cc(S(=O)(=O)N2CCCC2)ccc1OCC(F)(F)F)c1ccccc1F | 13* | 6 | 1 | 5 | 11 | 0 | 3
O=C(CSc1nnc(-c2ccncc2)o1)N1CCCCCC1 | 13* | 1 | / | -9 | 8 | 0 | 5
CCOC(=O)C1(CC2CCCCO2)CCN(C(=O)Nc2ccccc2SC)CC1 (stereo not given) | 12* | -2 | / | -13 | 11 | 0 | 3
Clc1ccc(OCc2nnc(SCc3nnc(-c4ccccc4)o3)o2)c(Cl)c1 | -2 | 7 | 12 | -26 | -48 | 0 | /
COc1ccc2[nH]c(=O)c(C(c3nnnn3C3CCCC3)N3CCN(Cc4ccc5c(c4)OCO5)CC3)cc2c1 (stereo not given) | 0 | 6 | 4 | -25 | 11 | 0 | /
Cc1ccc(NC(=O)c2scc3c2CCCC3)cc1 | 12* | 10 | 4 | 8 | -4 | 0 | -2
CC(=O)Nc1ccc(C(O)(C(F)(F)F)C(F)(F)F)cc1 | 12* | -1 | / | -4 | 17 | 0 | 2
CN(C)c1ccc(NC(=O)CCn2c(=S)oc3ccccc32)cc1 | 11* | 2 | / | 8 | 9 | 0 | 2
O=C(CN1CCN(Cc2ccccc2)CC1)N/N=C/C=C/c1ccco1 | 0 | 3 | -1 | -9 | 0 | 0 | /
O=C(O)COc1ccccc1/C=N/NC(=O)CN1CCN(Cc2ccc(Cl)cc2)CC1 | 25* | / | / | 6 | 19 | / | 2
CN(C)C(=S)N=Nc1[nH]c2ccccc2c1O | 11* | 3 | / | 9 | 5 | 0 | -1
O=C(O)C1C(c2ccccc2)C(C(=O)OCc2ccco2)C1c1ccccc1 (stereo not given) | -2 | 7 | 0 | 7 | -3 | 0 | /
SMILES | Wee1 stabilizer | NPY Y1 blocker | NPY-Y2 antag | NPY2 pot ag | NPY1 pot ag | Hsp70 act | Wee1 degr conf
O=[N+]([O-])c1ccc(Sc2cccc[n+]2[O-])c2nonc12 | 40* | / | / | 10 | 21 | / | 43*
COc1ccc(C2=NOC(CNC(=O)c3ccccc3Br)C2)c(OC)c1 (stereo not given) | -2 | / | / | -21 | 5 | / | /
O=C(NNC(=O)C12CC3CC(CC(C3)C1)C2)[C@@H]1C[C@H]1c1ccccc1 | 20* | 3 | / | -1 | 9 | 0 | 1
CC(=O)OCC(=O)c1ccc2ccn(C(C)=O)c2c1 | 14* | -1 | 0 | 7 | -5 | 0 | 0
COc1ccc(-n2c(CNC(=O)COc3ccc(Cl)cc3Cl)n[nH]c2=S)cc1 | -2 | 13 | / | -25 | -9 | 0 | /
NC(=O)CNC(=O)C1CCCc2c1[nH]c1ccc(Cl)cc21 (stereo not given) | 6 | -5 | 1 | 18 | 6 | 0 | /
CC(C)CC(=O)NC(c1ccccc1Cl)c1c(O)ccc2ccccc12 (stereo not given) | 21* | 2 | -2 | 4 | 11 | 0 | 2
O=S(=O)(Nc1nc2ccccc2nc1Nc1ccc2c(c1)OCO2)c1ccccc1 | 14* | 3 | 0 | 7 | 15 | 0 | -1
CN(Cc1ccsc1)C(=O)CCc1nnc(CCCc2ccccc2)o1 | 11* | 4 | / | -4 | -4 | 0 | 2
CC(C)(CNC(=O)C1CCCC1)CNC(=O)C1CCCC1 | 11* | -3 | 2 | 6 | -10 | 0 | 2
CCOc1nc(-c2ccccc2Cl)nc2ccccc12 | -2 | / | / | -25 | 3 | / | /
C(=C\c1nnc2c3ccccc3ncn12)/c1ccccc1 | 12* | 8 | 7 | -17 | -7 | 1 | 8
COc1ccc(CCN(Cc2cccs2)S(=O)(=O)c2ccc(S(=O)(=O)N3CCCCCC3)cc2)cc1OC | 0 | 9 | 5 | -5 | -25 | 0 | /
c1ccc(COc2ccc(OCCCN3CCCC3)cc2)cc1 | -2 | 3 | 6 | -6 | -25 | 0 | /
O=C(CCC1CC(=O)Nc2ccccc21)NCc1ccccc1 (stereo not given) | 1 | 10 | 3 | 10 | -7 | 0 | /
COc1ccc([N+](=O)[O-])cc1NC(=O)CCN1CCN(CCO)CC1 | 19* | -4 | 4 | -4 | -12 | 0 | -2
CSc1ccc(Cl)c(C(=O)NCCOc2ccccc2)c1 | 1 | -1 | 4 | 7 | -8 | 0 | /
CC(c1ccccc1)n1cc(C(=O)NCC2COc3ccccc3O2)nn1 (stereo not given) | 15* | -2 | 7 | -12 | -6 | 0 | 3
COc1ccc(OC)c(C2SCCN2S(C)(=O)=O)c1 (stereo not given) | -1 | 2 | 2 | 1 | 7 | 0 | /
COc1ccccc1NC(=O)C(=O)N1N=C(C(C)C)CC1(O)C(F)(F)F (stereo not given) | -3 | -5 | 0 | 2 | 11 | 0 | /
C/C(=N\Nc1ccc(S(=O)(=O)Nc2ccc(Cl)cc2)cc1[N+](=O)[O-])c1ccc(N2CCOCC2)cc1 | 12* | -6 | -4 | 6 | 13 | 0 | 0
CCN(CC)C(=O)c1ccc(-c2nnc(OC)c3ccccc23)cc1 | 2 | / | / | -2 | 1 | / | /
Cc1cccn2c(/C=N/OCc3cccc(F)c3)c(-c3ccc(Cl)cc3)nc12 | 1 | 1 | 0 | -21 | -21 | 0 | /
Cc1ccc(NC(=O)c2cc3c(s2)CCCC3)cc1 | 16* | 10 | / | -15 | -11 | 0 | 2
Cc1nc(NCCc2ccc(F)cc2)c(C#N)c(C)c1[N+](=O)[O-] | 0 | 1 | 1 | 4 | -12 | 0 | /
Cc1cc(C)n2nc(C(=O)NCc3ccco3)cc2n1 | 17* | 5 | / | -9 | -3 | 0 | 1
COC(=O)Cc1c(C(=O)OC)nnn1-c1ccc(OC(F)(F)F)cc1 | 16* | 3 | / | 6 | 0 | 0 | 5
Cc1nn(C)cc1/C=N/NC(=O)Cn1nccc1C | -1 | 0 | -1 | -2 | 5 | 0 | /

Source: PubChem (The Scripps Research Institute Molecular Screening Center)
